Data reported in ChEMBL document CHEMBL5247575 (J Med Chem, 2018).
In brackets after ≈: the same amount, converted by molar mass.

Key:
Acinetobacter baumannii [1] = test: Antibacterial activity against Acinetobacter baumannii NCTC 13301 producing OXA-23/51 infected in sc dosed Swiss albino mouse administered 1 hr post infection and measured upto 7 days; assay type: functional; conditions: for ED90 / ED50: NCTC 13301, 168 h, time <= 7 day; for ED50: read-out: PD50
Method in brief: (§1)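 Peritonitis model: male and female Swiss albino mice infected intraperitoneally with 3.5×10^5 to 3×10^6 CFU/mouse in 5% hog gastric mucin (lethal to untreated mice within 24 h). […] Survival followed 7 days; PD50/PD90 by probit analysis.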

Acinetobacter baumannii [2] = test: Antibacterial activity against Acinetobacter baumannii PR476 producing OXA-24/40 by broth microdilution method; assay type: functional
Acinetobacter baumannii [3] = test: Antibacterial activity against Acinetobacter baumannii SL04 producing OXA-23/51 infected in Swiss mouse model of neutropenic lung infection assessed as reduction in log10CFU at 50 mg/kg
Acinetobacter baumannii [4] = test: Antibacterial activity against Acinetobacter baumannii SL46 producing OXA-23/51 infected in sc dosed Swiss albino mouse administered 1 hr post infection and measured upto 7 days; assay type: functional; conditions: SL46, 168 h, time <= 7 day; method in brief: as §1
Acinetobacter baumannii [5] = test: Antibacterial activity against Acinetobacter baumannii NCTC 13303 producing OXA-26/51 infected in sc dosed Swiss albino mouse administered 1 hr post infection and measured upto 7 days; assay type: functional; conditions: NCTC 13303, 168 h, time <= 7 day; method in brief: as §1
Acinetobacter baumannii [6] = test: Antibacterial activity against Acinetobacter baumannii SL04 producing OXA-23/51 infected in Swiss mouse model of neutropenic lung infection
Klebsiella pneumoniae [7] = test: Antibacterial activity against Klebsiella pneumoniae 977/1916 producing KPC-3 by broth microdilution method; assay type: functional
Acinetobacter baumannii [8] = test: Antibacterial activity against Acinetobacter baumannii NCTC 13303 producing OXA-26/51 infected in sc dosed Swiss albino mouse administered 1 hr post infection and measured upto 7 days; conditions: NCTC 13303, 168 h; for ED50: read-out: PD50
Acinetobacter baumannii [9] = test: Antibacterial activity against ADC deleted Acinetobacter baumannii transfected with pWH1266 producing OXA-24/40 by broth microdilution method; assay type: functional
Escherichia coli = test: Antibacterial activity against Escherichia coli DH10B transfected with pBC SK (-) OXA-48 by broth microdilution method; assay type: functional
Acinetobacter baumannii [10] = test: Antibacterial activity against Acinetobacter baumannii SL46 producing OXA-23/51 infected in sc dosed Swiss albino mouse administered 1 hr post infection and measured upto 7 days; conditions: SL46, 168 h
Klebsiella pneumoniae [11] = test: Antibacterial activity against Klebsiella pneumoniae 660/1568 producing KPC-3 by broth microdilution method; assay type: functional

**Q.** What does the source list for `CO/N=C(\C(=O)N[C@@H]1C(=O)N2C(C(=O)[O-])=C(C[N+]3(C)CCCC3)CS[C@H]12)c1csc(N)n1`?
**A.** ED90 (Acinetobacter baumannii [1]): > 100 mg/kg; ED50 (Acinetobacter baumannii [1]): > 100 mg/kg; MIC (Acinetobacter baumannii [2]): 1 µg/mL (≈ 2.08 µM); Activity (Acinetobacter baumannii [3]): 0.98 log10CFU; ED90 (Acinetobacter baumannii [4]): 50 mg/kg; ED50 (Acinetobacter baumannii [4]; read-out: PD50): 50 mg/kg; ED90 (Acinetobacter baumannii [5]): 50 mg/kg; ED50 (Acinetobacter baumannii [5]; read-out: PD50): 50 mg/kg

**Q.** Which MIC (Acinetobacter baumannii [6]) does the source give for `C[C@@H](O)[C@H]1C(=O)N2C(C(=O)O)=C(SCCNC=N)C[C@H]12` [IMIPENEM ANHYDROUS] here?
**A.** The MIC was 64 µg/mL (≈ 214 µM).

**Q.** What does the source list for `C[C@@H](O)[C@H]1C(=O)N2C(C(=O)O)=C(S[C@@H]3CN[C@H](C(=O)N(C)C)C3)[C@H](C)[C@H]12` [MEROPENEM]?
**A.** MIC (Klebsiella pneumoniae [7]): 1 µg/mL (≈ 2.61 µM); ED90 (Acinetobacter baumannii [1]): 25 mg/kg; ED50 (Acinetobacter baumannii [1]): 25 mg/kg; ED90 (Acinetobacter baumannii [8]): 50 mg/kg; ED50 (Acinetobacter baumannii [8]): 50 mg/kg; MIC (Acinetobacter baumannii [6]): 64 µg/mL (≈ 167 µM); MIC (Acinetobacter baumannii [2]): 0.25 µg/mL (≈ 0.652 µM); MIC (Acinetobacter baumannii [9]): > 16 µg/mL; MIC (Escherichia coli): 8 µg/mL (≈ 20.9 µM); ED90 (Acinetobacter baumannii [10]): 50 mg/kg; ED50 (Acinetobacter baumannii [10]; read-out: PD50): 50 mg/kg; MIC (Klebsiella pneumoniae [11]): 2 µg/mL (≈ 5.22 µM)

**Q.** For `CN(C)c1cc(NC(=O)CNC(C)(C)C)c(O)c2c1C[C@H]1C[C@H]3[C@H](N(C)C)C(O)=C(C(N)=O)C(=O)[C@@]3(O)C(O)=C1C2=O` [TIGECYCLINE], which ED90 (Acinetobacter baumannii [1]) is on record?
**A.** The ED90 was > 6.25 mg/kg.

**Q.** And the ED50 (Acinetobacter baumannii [1])?
**A.** Its ED50 is > 6.25 mg/kg.

**Q.** What about the ED90 (Acinetobacter baumannii [8]) of the same compound?
**A.** Its ED90 is > 6.25 mg/kg.

**Q.** And the ED50 (Acinetobacter baumannii [8])?
**A.** The ED50 was > 6.25 mg/kg.

**Q.** What about the MIC (Acinetobacter baumannii [6]) of the same compound?
**A.** Its MIC is 4 µg/mL (≈ 6.83 µM).

**Q.** How did the PD50 (Acinetobacter baumannii [1]; time <= 7.0 day) turn out when COLISTIN was run?
**A.** Its PD50 is 16.6 mg/kg.
